Experimental findings from ChEMBL document CHEMBL4145598, “Discovery and Development of 8-Substituted Cycloberberine Derivatives as Novel Antibacterial Agents against MRSA” (ACS Med Chem Lett, 2018) are described below.

Common to all, as to assay type: functional
Assay [1] has as its system Staphylococcus aureus. The experiment in a line: Antimicrobial activity against vancomycin-intermediate Staphylococcus aureus ATCC 700699 after 18 hrs by agar dilution assay. The settings on record: ATCC 700699, 18 h. In short, it runs like this: (§1)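 MICs in μg/mL against drug-resistant S. aureus (MRSA/VISA) by standard methods, with levofloxacin as the reference drug. ATCC strains were used.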
For orientation: In agar dilution the substance is mixed into plates at graded concentrations.

The test system of assay [2] is Staphylococcus aureus. The experiment in a line: Antimicrobial activity against vancomycin-intermediate Staphylococcus aureus ATCC 700698 after 18 hrs by agar dilution assay. The settings on record: ATCC 700698, 18 h. In short, it runs like this: as §1
For assay [3], the system named is Staphylococcus epidermidis. Put plainly: Antimicrobial activity against methicillin-sensitive Staphylococcus epidermidis ATCC 12228 after 18 hrs by agar dilution assay. The settings on record: ATCC 12228, 18 h.
In assay [4] the test system is Staphylococcus epidermidis. The experiment in a line: Antimicrobial activity against methicillin-sensitive Staphylococcus epidermidis isolate 13-1 after 18 hrs by agar dilution assay. Particulars: isolate 13-1, 18 h.
Assay [5] relates to Staphylococcus saprophyticus. Put plainly: Antimicrobial activity against Staphylococcus saprophyticus ATCC 15305 after 18 hrs by agar dilution assay. Particulars: ATCC 15305, 18 h.
The test system of another assay is Staphylococcus hominis. The experiment in a line: Antimicrobial activity against Staphylococcus hominis ATCC 35982 after 18 hrs by agar dilution assay. Particulars: ATCC 35982, 18 h.
Assay [6] has as its system Staphylococcus aureus. Put plainly: Antimicrobial activity against methicillin-sensitive Staphylococcus aureus isolate 13-21 after 18 hrs by agar dilution assay. Particulars: isolate 13-21, 18 h.
In assay [7] the test system is Staphylococcus aureus. The experiment in a line: Antimicrobial activity against methicillin-sensitive Staphylococcus aureus isolate 15 after 18 hrs by agar dilution assay. The settings on record: isolate 15, 18 h.
Assay [8] relates to Staphylococcus aureus. Put plainly: Antimicrobial activity against methicillin-sensitive Staphylococcus aureus isolate 13-19 after 18 hrs by agar dilution assay. The settings on record: isolate 13-19, 18 h.
Assay [9] has as its system Staphylococcus aureus. Put plainly: Antimicrobial activity against methicillin-sensitive Staphylococcus aureus isolate 13-17 after 18 hrs by agar dilution assay. The settings on record: isolate 13-17, 18 h.
The test system of assay [10] is Staphylococcus aureus. The experiment in a line: Antimicrobial activity against methicillin-sensitive Staphylococcus aureus ATCC 29213 after 18 hrs by agar dilution assay. Particulars: ATCC 29213, 18 h.
The test system of assay [11] is Staphylococcus aureus. The experiment in a line: Antimicrobial activity against methicillin-resistant Staphylococcus aureus isolate 13-18 after 18 hrs by agar dilution assay. The settings on record: isolate 13-18, 18 h. The method in brief: (§2)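 Drug-resistant S. aureus (MRSA/VISA) panel. It includes ATCC reference strains and clinical isolates from patients in Chinese hospitals. MIC was determined by standard methods and reported in μg/mL, with levofloxacin as the reference drug.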

Assay [12] relates to Staphylococcus aureus. The experiment in a line: Antimicrobial activity against methicillin-resistant Staphylococcus aureus isolate 12-3 after 18 hrs by agar dilution assay. Particulars: isolate 12-3, 18 h. The method in brief: as §2
For assay [13], the system named is Staphylococcus aureus. The experiment in a line: Antimicrobial activity against methicillin-resistant Staphylococcus aureus isolate 12-8 after 18 hrs by agar dilution assay. Particulars: isolate 12-8, 18 h. In short, it runs like this: as §2
Assay [14] relates to Staphylococcus aureus. Put plainly: Antimicrobial activity against methicillin-sensitive Staphylococcus aureus isolate 13-20 after 18 hrs by agar dilution assay. The settings on record: isolate 13-20, 18 h.
Assay [15] concerns Staphylococcus aureus. Put plainly: Antimicrobial activity against methicillin-resistant Staphylococcus aureus ATCC-BAA-1708 after 18 hrs by agar dilution assay. The settings on record: ATCC-BAA-1708, 18 h. The method in brief: as §2
Assay [16] concerns Staphylococcus aureus. Put plainly: Antimicrobial activity against methicillin-resistant Staphylococcus aureus isolate 12-16 after 18 hrs by agar dilution assay. The settings on record: isolate 12-16, 18 h. The method in brief: as §2
Assay [17] concerns Staphylococcus aureus. The experiment in a line: Antimicrobial activity against methicillin-resistant Staphylococcus aureus ATCC 33591 after 18 hrs by agar dilution assay. Particulars: ATCC 33591, 18 h. In short, it runs like this:
as §2

The test system of assay [18] is Staphylococcus aureus. Put plainly: Antimicrobial activity against methicillin-resistant Staphylococcus aureus isolate 13-23 after 18 hrs by agar dilution assay. The settings on record: isolate 13-23, 18 h. In short, it runs like this: as §2
Assay [19] has as its system Staphylococcus aureus. Put plainly: Antimicrobial activity against methicillin-resistant Staphylococcus aureus isolate 12-13 after 18 hrs by agar dilution assay. Particulars: isolate 12-13, 18 h. In short, it runs like this: as §2

Molecules are shown by their SMILES.

Consider `COc1ccc(CNc2c(OC)ccc3c2c[n+]2c4c3ccc3c5c(cc(c34)CC2)OCO5)cc1.[Cl-]`, for which the MIC against Staphylococcus aureus [1] is above 64 µg/mL; in the assay on Staphylococcus aureus [2], 16 µg/mL; in [3], 8 µg/mL; in assay [4] it was 64 µg/mL; in [5], 16 µg/mL; in the assay with Staphylococcus hominis, 8 µg/mL.

With `COc1ccc2c(c[n+]3c4c2ccc2c5c(cc(c24)CC3)OCO5)c1N.[Cl-]`, the MIC was determined as 8 µg/mL against Staphylococcus aureus [6]; 4 µg/mL in the assay with Staphylococcus aureus [7]; 8 µg/mL in the assay on Staphylococcus aureus [8]; 4 µg/mL against Staphylococcus aureus [9]; 4 µg/mL in the assay with Staphylococcus aureus [1]; 64 µg/mL in the assay on Staphylococcus aureus [2]. In addition, the minimum inhibitory concentration (MIC) against Staphylococcus aureus [10] amounted to 4 µg/mL; in assay [3] it was 8 µg/mL; against Staphylococcus aureus [11], 8 µg/mL; against Staphylococcus aureus [12], 8 µg/mL; with Staphylococcus aureus [13], 4 µg/mL; with Staphylococcus aureus [14], 4 µg/mL. The MIC worked out at 4 µg/mL with Staphylococcus aureus [15]; 8 µg/mL in [4]; 4 µg/mL in the assay with Staphylococcus aureus [16]; 8 µg/mL in assay [5]; 8 µg/mL against Staphylococcus hominis; 4 µg/mL against Staphylococcus aureus [17]. The minimal inhibitory concentration (MIC) in the assay with Staphylococcus aureus [18] came to 8 µg/mL; with Staphylococcus aureus [19], 4 µg/mL.

Take `C[C@H]1COc2c(N3CCN(C)CC3)c(F)cc3c(=O)c(C(=O)O)cn1c23.C[C@H]1COc2c(N3CCN(C)CC3)c(F)cc3c(=O)c(C(=O)O)cn1c23.O` [LEVOFLOXACIN]: the MIC turned out to be 0.25 µg/mL in the assay with Staphylococcus aureus [6]; 0.125 µg/mL with Staphylococcus aureus [7]; 0.5 µg/mL against Staphylococcus aureus [8]; 0.125 µg/mL against Staphylococcus aureus [9]; 2 µg/mL with Staphylococcus aureus [1]; 32 µg/mL in the assay on Staphylococcus aureus [2]. For the same compound, the MIC in the assay with Staphylococcus aureus [10] is 0.06 µg/mL; in assay [3], 0.06 µg/mL; against Staphylococcus aureus [11], 32 µg/mL; against Staphylococcus aureus [12] it was 32 µg/mL; against Staphylococcus aureus [13] it was 32 µg/mL; in the assay with Staphylococcus aureus [14], 0.125 µg/mL. The MIC against Staphylococcus aureus [15] stood at 16 µg/mL; in assay [4], 0.125 µg/mL; in the assay with Staphylococcus aureus [16], 32 µg/mL; in assay [5] it was 0.5 µg/mL; against Staphylococcus hominis it was 0.125 µg/mL; in the assay with Staphylococcus aureus [17] it was 0.125 µg/mL. Further, the MIC in the assay with Staphylococcus aureus [18] and in the assay with Staphylococcus aureus [19] was 32 µg/mL each time.

Consider `COc1ccc2c(c[n+]3c4c2ccc2c5c(cc(c24)CC3)OCO5)c1OCC(=O)c1ccccc1.[Br-]`, for which the MIC in the assay with Staphylococcus aureus [6] is 16 µg/mL; in the assay with Staphylococcus aureus [7], 32 µg/mL; with Staphylococcus aureus [8], 16 µg/mL; in the assay on Staphylococcus aureus [9], 16 µg/mL; in the assay on Staphylococcus aureus [1] it was above 64 µg/mL; against Staphylococcus aureus [2] it was above 64 µg/mL. Also, the MIC against Staphylococcus aureus [10] was 16 µg/mL; in [3], 8 µg/mL; against Staphylococcus aureus [11], 32 µg/mL; in the assay on Staphylococcus aureus [12] it was 16 µg/mL; with Staphylococcus aureus [13], 16 µg/mL; against Staphylococcus aureus [14], 32 µg/mL. In addition, the MIC against Staphylococcus aureus [15] stood at 32 µg/mL; in [4], 64 µg/mL; against Staphylococcus aureus [16], 32 µg/mL; in assay [5] it was 16 µg/mL; in the assay with Staphylococcus hominis it was 32 µg/mL; against Staphylococcus aureus [17] it was 16 µg/mL. Besides, the MIC with Staphylococcus aureus [18] stood at 16 µg/mL; against Staphylococcus aureus [19], 32 µg/mL.

Consider `COc1ccc(C(=O)COc2c(OC)ccc3c2c[n+]2c4c3ccc3c5c(cc(c34)CC2)OCO5)cc1C(F)(F)F.[Br-]`, for which the MIC in the assay with Staphylococcus aureus [6] was 8 µg/mL; in the assay on Staphylococcus aureus [7], 4 µg/mL; in the assay on Staphylococcus aureus [8], 4 µg/mL; against Staphylococcus aureus [9], 4 µg/mL; in the assay on Staphylococcus aureus [1], above 64 µg/mL; with Staphylococcus aureus [2], above 64 µg/mL. The MIC in the assay on Staphylococcus aureus [10] came to 4 µg/mL; in [3], 4 µg/mL; against Staphylococcus aureus [11], 8 µg/mL; against Staphylococcus aureus [12], 4 µg/mL; in the assay with Staphylococcus aureus [13], 8 µg/mL; against Staphylococcus aureus [14], 4 µg/mL. The MIC was 16 µg/mL against Staphylococcus aureus [15]; 8 µg/mL in [4]; 8 µg/mL against Staphylococcus aureus [16]; 4 µg/mL in assay [5]; 4 µg/mL with Staphylococcus hominis; 4 µg/mL against Staphylococcus aureus [17]. Further, the MIC in the assay with Staphylococcus aureus [18] and against Staphylococcus aureus [19] was 4 µg/mL in each case.

In general, MIC refers to the smallest concentration in the dilution series that meets the test's criterion for growth inhibition. Low values mean greater potency, high ones weaker potency.
